CAL PDZ FP-1 = blocks peptide binding to human CAL PDZ domain; purified CAL PDZ, TMR-peptide fluorescence polarization, 1 h; 0.02% of 330,000 active; inhibition, % at 20 µM; Q9HD26; AID 504414;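 active = highest replicate inhibition of at least 40%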;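 note: plate controls were DMSO neutral control wells for no effect and unlabeled competitor peptide control wells for full effect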
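material = purified tagged CAL PDZ domain construct (CerCALP) | compound dosing = 20 µM, one dose | times = 1 h at RT | measured by = fluorescence polarization from S- and P-plane intensities, G-factor corrected | read-out = inhibition from polarization loss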
RAD54 inh = blocks human RAD54 Holliday junction branch migration; Q92698; FAM/BHQ fluorescence; inhibition, % at 10.4 µM; 0.14% of 360,000 active; AID 602329;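 active = mean normalized replicate activity at least 40 and at least half of replicates scoring 40 or more; inconclusive = only one of the two criteria met; inactive = mean below 40 and under half of replicates reaching 40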;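 note: 0% = median of neutral control wells and 100% = median of positive control wells; inhibitors cause a drop in the FAM fluorescence signal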
PDI turbidity = inhibitors of human protein disulfide isomerase; P07237; PDI insulin aggregation turbidity, A650, 90 min; inhibition, % at 10 µM; 0.052% of 350,000 active;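 active = mean inhibition across replicates of 30% or more, whatever share of single replicates reach that level; inconclusive = mean inhibition below 30% while every single replicate reaches 30%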
ERp5 block = inhibitors of human ERp5. Q15084. ERp5 insulin aggregation, absorbance 650 nm, 90 min. inhibition, % at 9.99 µM. 0.05% of 350,000 active. AID 651711;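 active = mean replicate inhibition above about 25%, with every replicate also reaching it, limit read from the data, passing the limit was not always enough; inconclusive = only one of those two criteria met; inactive = neither criterion met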
CAL PDZ FP-2 = inhibitors of human CAL PDZ peptide binding; Q9HD26; purified CAL PDZ, TMR-peptide fluorescence polarization, 1 h; inhibition, % at 24.9 µM; 0.92% of 300,000 active; AID 602252;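 active = mean inhibition of at least 30% with at least half of replicates also reaching 30%; inconclusive = no clear call, values can overlap the other calls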;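 note: 0% = DMSO neutral control and 100% = excess unlabeled competitor peptide PRC23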
RAD52 anneal inh = blocks human RAD52 DNA annealing. 0.46% of 360,000 active. recombinant RAD52 DNA annealing, FRET fluorescence. P43351. inhibition, % at 18.7 µM;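 active = every replicate showing at least 50% inhibition; inconclusive = mean inhibition at least 50% but not in every replicate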
Target sequence (P43351 whole entry, looked up): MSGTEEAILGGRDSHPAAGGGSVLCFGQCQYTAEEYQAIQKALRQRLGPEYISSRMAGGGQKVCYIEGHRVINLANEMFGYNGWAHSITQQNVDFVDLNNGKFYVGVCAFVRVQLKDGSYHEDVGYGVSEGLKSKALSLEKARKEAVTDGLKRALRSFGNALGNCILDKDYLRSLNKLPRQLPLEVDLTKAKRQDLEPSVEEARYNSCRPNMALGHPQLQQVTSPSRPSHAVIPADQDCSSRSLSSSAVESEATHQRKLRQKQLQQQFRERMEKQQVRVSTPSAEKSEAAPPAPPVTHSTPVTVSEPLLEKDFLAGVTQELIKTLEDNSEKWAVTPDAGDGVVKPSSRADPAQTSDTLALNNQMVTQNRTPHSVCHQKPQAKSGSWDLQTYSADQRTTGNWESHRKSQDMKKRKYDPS
Rad54 DNA ctr = counter-screen for Rad54 inhibitors: DNA binding compounds; 8% of 460 active; shares compounds with RAD54 inh; Acridine orange-DNA displacement, fluorescence polarization, 20 min; AC50, µM (highest dose often 35 µM), inactives show top-dose activity change, negative = DNA binding;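 active = signal drop giving an AC50 within twice the top valid tested concentration of each sample, actives reach about 35 µM in these data; inactive = activity opposite to expected, plus the rest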;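 note: polarization loss reports compound binding to salmon sperm DNA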
Active calls of the source: *; i = inactive; ? = inconclusive; · = no result shown. This is a sample that favours compounds with a hit; in the whole collection about 1% have one here.

SMILES	CAL PDZ FP-1	RAD54 inh	PDI turbidity	ERp5 block	CAL PDZ FP-2	RAD52 anneal inh	Rad54 DNA ctr
O=C(C[C@H]1CC[C@@H]2[C@H](COC[C@H](O)CN2CC2CCCCC2)O1)NCC1CC1	·	3	·	4	·	2	·
COc1cc2c(C#N)c(N3CCN(C)CC3)nc(N)c2c(N)n1	2	71*	17	·	10	·	-17%
CCCC#Cc1ccc2c(c1)[C@@H]1[C@@H](CCN1S(=O)(=O)c1ccc(C)cc1)[C@@H](CO)N2C	·	-2	·	-4	·	-27	·
C[C@@H]1CN=C2N(CCNC(=O)CCC3CCCCC3)[C@H](Cc3ccc(O)cc3)CN21	-1	1	7	4	1	1	·
O=C(c1ccccc1F)N1CC[C@@H]2[C@@H](CO)Nc3ccc(C#Cc4ccc(F)cc4)cc3[C@@H]21	·	-8	·	·	·	·	·
CCCCN(C)CCNC(=S)Nc1ccc2nc(N3CCN(CC)CC3)cc(C)c2c1	0	81*	-1	1	-2	95*	9%
CCOC(=O)c1c(NC(C)=O)sc2c(OCC(O)CN(CC)CC)c(Br)ccc12 (centres undefined)	-7	84*	-1	5	6	46	2%
COc1ccc(Cl)cc1CNCCCSc1ncccn1	0	-8	1	-10	-1	5	·
Cc1ccccc1CN1C(=O)c2ccccc2Sc2ccc(C(=O)NCCN3CCOCC3)cc21	-3	12	4	3	-4	-22	·
COc1ccc(C(=O)Nc2ccc3nc(N4CCN(C)CC4)cc(C)c3c2)c(OC)c1	1	51*	13	2	0	31	7%
Cc1nc2ccccc2c2oc(C(=O)N3CCC(N4CCCCC4)CC3)cc12	0	67*	·	·	·	·	-5%
C[C@H](CO)N1C[C@H](C)[C@H](CN(C)S(=O)(=O)c2cccs2)Oc2c(NC(=O)c3nc4ccccc4s3)cccc2C1=O	·	0	·	4	·	-7	·
CCOC(=O)c1c(CN2CCCCC2)n(C)c2cc(Br)c(OC)cc12	0	?	-2	·	-4	·	-17%
Cc1nc2ccccc2c2oc(C(=O)NCCN3CCCCC3C)cc12 (centres undefined)	-1	52*	·	1	0	-5	-19%
Cc1cc2oc3cc(NCCC4CCCN4C)ccc3c(=O)c2cc1C (centres undefined)	-3	69*	1	6	-4	-261	-15%
Cc1noc(C)c1NC(=O)Nc1ccc2c(c1)C(=O)N([C@@H](C)CO)C[C@@H](C)[C@@H](CN(C)C(=O)CCCN(C)C)OCCCC[C@H](C)O2	·	5	·	-18	·	5	·
CN1CCCC1CCNc1ccc2sc3ccccc3c(=O)c2c1 (centres undefined)	3	56*	-4	-4	-4	-2	-16%
COc1cccc(NC(=O)N2[C@@H]3CNC[C@H]2C3c2ccc(-c3ccccc3)cc2)c1 (some centres undefined)	·	·	·	0	·	47	·
CC(C)CC#Cc1ccc2c(c1)O[C@@H](CN(C)C(=O)c1ccccn1)[C@H](C)CN([C@H](C)CO)S2(=O)=O	·	3	·	-2	·	-5	·
O=C(Cn1ccc([N+](=O)[O-])n1)NCc1ccco1	-2	8	3	-6	-1	-2	·
COC(=O)c1ccc2c(=O)n(Cc3ccc(C(=O)NCCCN4CCC(C)CC4)cc3)c(=S)[nH]c2c1	-3	·	-6	2	-7	24	·
Cc1cc(N2CCN(C)CC2)nc2ccc(NC(=S)NCCN3CCc4ccccc4C3)cc12	2	89*	-3	-3	-5	81*	5%
Oc1ccc(CCNc2c3ccccc3nc3ccccc23)cc1O	-1	116*	-4	1	-5	106*	25µM*
CN1c2ccc(C#Cc3cccnc3)cc2[C@@H]2[C@@H](CCN2C(=O)C2CCC2)[C@H]1CO	·	·	·	1	·	-4	·
CCN1CCN(c2cc(C)c3cc(NC(=O)CCC(=O)Nc4ccc(OC)c(OC)c4)ccc3n2)CC1	0	-6	-5	6	-1	-2	·
SMILES	CAL PDZ FP-1	RAD54 inh	PDI turbidity	ERp5 block	CAL PDZ FP-2	RAD52 anneal inh	Rad54 DNA ctr
COc1ccc2nc(-c3ccc(N)cc3)[nH]c2c1	-1	77*	-2	·	·	·	-5%
O=c1c2ccccc2sc2ccc(NCCCN3CCOCC3)cc12	2	51*	1	-2	7	-7	-29%
Cc1noc(C)c1S(=O)(=O)Nc1cccc2c1O[C@H](CN(C)C(=O)Nc1ccccc1)[C@H](C)CN([C@@H](C)CO)C2=O	·	3	·	-11	·	-44	·
Cn1c2ccc(F)cc2c2ncn(CCCN(CCO)CCO)c(=O)c21	-1	54*	-3	·	-3	·	-14%
O=C(Nc1ccc(F)cc1)N[C@H]1C=C[C@H](CC(=O)N2CCOCC2)O[C@@H]1CO	·	0	·	-1	·	3	·
O=C(Nc1ccc(S(=O)(=O)N2CCCC2)cc1)Nc1ccc(F)cc1F	-4	-5	18	1	0	-1	·
Cc1ccnc(Nc2nc(-c3sc(C)nc3C)cs2)c1	2	?	-3	-3	·	-15	-4%
CN(C)C(=O)C[C@H]1CC[C@H]2[C@@H](COC[C@@H](O)CN2CC2CCCCC2)O1	·	-9	·	2	·	1	·
O=C(CS(=O)(=O)c1ccccc1)Nc1ccc(Br)cn1	-1	?	-25	·	1	·	8%
C#CCOCCOCCOCCNc1nc(N2CCOCC2)nc(N2CCN(C(=O)[C@H](CCCCN)n3cc(CCC(=O)O)nn3)CC2)n1	-1	-19	-2	-3	-2	-6	·
Cc1noc(C)c1S(=O)(=O)Nc1cccc2c1O[C@H](CN(C)S(=O)(=O)c1ccccc1)[C@H](C)CN([C@@H](C)CO)C2=O	·	-4	·	5	·	-34	·
O=C(C[C@H]1CC[C@@H](NS(=O)(=O)c2ccc(F)cc2)[C@@H](CO)O1)NC1CCCCC1	·	-2	·	-3	·	5	·
CCN(CC)CCNC(=O)c1cc2c(-c3ccc(Cl)cc3)nn(C)c2s1	-16	113*	-3	1	·	61*	i
COC(=O)C1=C(O)/C(=C\c2ccc(OCC(=O)Nc3ccc(OC)cc3)cc2)N=C1C	-1	3	-6	-4	1	-25	·
CCN1CCN(c2cc(C)c3cc(NC(=S)NCCN(C)C)ccc3n2)CC1	3	93*	-1	-6	-1	98*	-9%
Cc1c(C(=O)Nc2ccc(S(=O)(=O)N(C)C3CCN(C)CC3)cc2)oc2ccccc12	-4	6	-4	-6	-7	30	·
c1cc2c3c(cccc3c1)C(N1CCCCC1)=N2	0	65*	16	·	·	·	-20%
COc1cc(OC)c2nc(C)c3c(c2c1)N(c1ccc(O)cc1)CC3	0	51*	-1	·	-7	·	-3%
C[C@H]1CN([C@@H](C)CO)C(=O)c2cc(NS(=O)(=O)c3ccc(Cl)cc3)ccc2O[C@@H]1CN(C)S(=O)(=O)c1ccc(Cl)cc1	·	-2	·	3	·	12	·
Cc1cccc(C(=O)NCc2nnc(SCC(=O)Nc3nnc(C)s3)n2C)c1	0	-4	-5	2	6	-12	·
Cc1n[nH]c(C)c1S(=O)(=O)N1CCN(S(=O)(=O)c2ccccc2C#N)CC1	-1	2	-3	2	2	-4	·
